In data set [1] the test system is Plasmodium falciparum. Briefly: Antimalarial activity against Plasmodium falciparum 3D7 infected in erythrocytes incubated for 24 hrs by [3H]hypoxanthine incorporation assay. The format is functional, organism-based.
Data set [2] relates to Plasma. Briefly: Stability in CD1 mouse plasma at 10 mM in presence of serine protease inhibitor PMSF after 0.5 to 2 hrs by UPLC-MS/MS method. The format is ADME, cell-free. The conditions noted are these: 10000 µM.
In data set [3] the test system is HepG2. Briefly: Cytotoxicity against human HepG2 cells. It counts as cell-based.
Data set [4] deals with Plasmodium falciparum. The experiment in a line: Antimalarial activity against Plasmodium falciparum 3D7 infected in erythrocytes incubated for 72 hrs by [3H]hypoxanthine incorporation assay. It counts as functional, organism-based.
The target of data set [5] is Dipeptidyl peptidase 4 (Homo sapiens, UniProt P27487). The experiment in a line: Inhibition of DPP4 (unknown origin).
The target of data set [6] is Voltage-gated inwardly rectifying potassium channel KCNH2 (Homo sapiens, UniProt Q12809). The experiment in a line: Inhibition of human ERG by QPatch assay. On the technique in general: In patch-clamp work, channel activity is measured electrically.
Data set [7] can be described thus: Inhibition of CYP3A (unknown origin) by 4VG metabolism assay. It counts as ADME, Homo sapiens.
For data set [8], the system named is Plasmodium falciparum. The experiment in a line: Antimalarial activity against Plasmodium falciparum 3D7 infected in erythrocytes incubated for 48 hrs by [3H]hypoxanthine incorporation assay. It counts as functional, organism-based.
Data set [9] is described as follows: Half life in human liver microsomes. The format is ADME. (In general: Liver microsomes are vesicles of endoplasmic reticulum, rich in cytochrome P450 enzymes.)
In data set [10] the test system is Blood. Briefly: Stability in CD1 mouse blood at 10 mM after 0.5 to 2 hrs by UPLC-MS/MS method. The format is ADME, tissue-based. Conditions: 10000 µM.
Data set [11] relates to Plasmodium berghei. Briefly: Antimalarial activity against Plasmodium berghei infected in orally dosed mouse model of malaria infection. The format is functional. Conditions: po. Summed up: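 Mice infected with P. berghei; compound given orally (p.o.) as 2 doses of 50 mg kg⁻¹.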
In data set [12] the test system is Plasma. Briefly: Stability in CD1 mouse plasma at 10 mM after 0.5 to 2 hrs by UPLC-MS/MS method. Conditions: 10000 µM. The format is ADME, cell-free.
The subject of data set [13] is Plasmodium falciparum. Briefly: Antimalarial activity against Plasmodium falciparum assessed as parasite reduction ratio at 10 times antimalarial IC50 level over 48 hrs. The format is functional. Summed up:
(§1)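 Parasite reduction ratio assay on P. falciparum with compound at 10× its Pf IC₅₀. Viable parasite decrease is followed over one life cycle (48 h), giving log₁₀ PRR and the time needed to kill 99.9% of parasites (PCT99.9%).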

Data set [14] can be described thus: Inhibition of CYP3A (unknown origin) by 4VR metabolism assay. The format is ADME, Homo sapiens.
Data set [15] in a line: Passive permeability by PAMPA method. The format is ADME. The conditions noted are these: read-out: permeability. (In general: In PAMPA a lipid-coated filter parts donor from acceptor wells.)
In data set [16] the test system is Plasmodium falciparum. Briefly: Antimalarial activity against Plasmodium falciparum assessed as time duration for 99.9% parasite killing at 10 times antimalarial IC50 level over 48 hrs. The format is functional. In a few lines: as §1
Data set [17] can be described thus: Half life in mouse liver microsomes. It counts as ADME.
Data set [18] in a line: Kinetic solubility of the compound by chemoluminescent nitrogen detection kinetic solubility assay. Conditions: read-out: Kinetic_solubility. It counts as physicochemical.
In data set [19] the test system is Liver microsome. The experiment in a line: Intrinsic clearance in human liver microsomes. The format is ADME.
Data set [20] addresses Albumin (Homo sapiens, UniProt P02768). Briefly: Binding affinity to HSA. The format is ADME. Conditions: human serum albumin (HSA), read-out: PB (converted).
For data set [21], the system named is Plasmodium falciparum. Briefly: Antimalarial activity against Plasmodium falciparum infected in erythrocytes assessed as young trophozoites level at 10 times antimalarial IC50 level incubated for 24 and 48 hrs by Giemsa staining based microsocpy.
In data set [22] the target is T1, Subtilisin-like protease 1 (Plasmodium falciparum, UniProt O61142).
T1 sequence (O61142 whole entry): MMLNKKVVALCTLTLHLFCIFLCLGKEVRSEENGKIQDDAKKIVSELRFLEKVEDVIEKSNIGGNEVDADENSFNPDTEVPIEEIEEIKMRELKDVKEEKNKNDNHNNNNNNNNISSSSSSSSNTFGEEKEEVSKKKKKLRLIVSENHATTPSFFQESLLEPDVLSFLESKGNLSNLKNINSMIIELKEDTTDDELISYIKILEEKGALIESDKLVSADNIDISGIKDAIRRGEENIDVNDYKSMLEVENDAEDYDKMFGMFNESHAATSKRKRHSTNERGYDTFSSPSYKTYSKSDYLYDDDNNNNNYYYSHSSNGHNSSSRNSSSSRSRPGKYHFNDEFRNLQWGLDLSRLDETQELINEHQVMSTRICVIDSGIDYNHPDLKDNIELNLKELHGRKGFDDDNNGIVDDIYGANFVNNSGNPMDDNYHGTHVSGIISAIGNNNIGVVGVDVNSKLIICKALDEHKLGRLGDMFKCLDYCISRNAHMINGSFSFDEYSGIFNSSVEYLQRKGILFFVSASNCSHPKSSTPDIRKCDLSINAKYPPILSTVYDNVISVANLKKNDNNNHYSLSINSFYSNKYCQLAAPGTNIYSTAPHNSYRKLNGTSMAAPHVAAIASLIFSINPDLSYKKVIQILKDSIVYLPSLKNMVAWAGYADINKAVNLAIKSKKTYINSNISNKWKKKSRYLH
The experiment in a line: Inhibition of Plasmodium falciparum recombinant SUB1 using SERA4st1F-6R12 substrate incubated for 55 mins by fluorescence spectrophotometry.

The test system of data set [23] is Plasmodium falciparum. The experiment in a line: Antimalarial activity against Plasmodium Plasmodium falciparum infected in orally dosed humanized SCID mouse model of malaria infection. The format is functional. The conditions noted are these: po. In a few lines: (§2)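 P. falciparum-infected humanized mice, standard four-day test; compound given orally at several doses, vehicle (n = 4) and oral chloroquine 10 mg·kg⁻¹ (n = 2) as controls. Parasitemia followed per mouse. Peripheral blood sampled 96 h after starting treatment and analysed by microscopy and by flow cytometry gating infected human erythrocytes.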

In data set [24] the test system is Plasmodium falciparum. Briefly: Antimalarial activity against Plasmodium falciparum infected in humanized SCID mouse model of malaria infection assessed as induction of abnormal trophozoites with hemozoin granules and pyknotic cells in parasite at 217 mg/kg, po measured 96 hrs post dose by microscopic and flow cytometry method. It counts as functional, organism-based. Summed up: as §2

In data set [25] the test system is Plasmodium falciparum. The experiment in a line: Antimalarial activity against Plasmodium falciparum infected in humanized SCID mouse model of malaria infection assessed as induction of phenotypic changes in parasite at 217 mg/kg, po measured 96 hrs post dose by microscopic and flow cytometry method. It counts as functional, organism-based. Summed up:
as §2

For data set [26], the system named is Plasmodium falciparum. The experiment in a line: Antimalarial activity against Plasmodium falciparum infected in humanized SCID mouse model of malaria infection assessed as induction of altered rings in parasite at 217 mg/kg, po measured 96 hrs post dose by microscopic and flow cytometry method. The format is functional, organism-based. Summed up: as §2
In data set [27] the test system is Blood. The experiment in a line: Drug level in blood of Plasmodium falciparum infected humanized SCID mouse model of malaria infection at 217 mg/kg, po measured 96 hrs post dose. It counts as ADME, organism-based. The conditions noted are these: in vivo.

Each structure is given as a SMILES string. ≈ marks a conversion by molar mass, not a printed value. Calls of active or inactive are those of the source. The rule behind the calls is not given here.

Chain of Dipeptidyl peptidase 4 (P27487 whole entry): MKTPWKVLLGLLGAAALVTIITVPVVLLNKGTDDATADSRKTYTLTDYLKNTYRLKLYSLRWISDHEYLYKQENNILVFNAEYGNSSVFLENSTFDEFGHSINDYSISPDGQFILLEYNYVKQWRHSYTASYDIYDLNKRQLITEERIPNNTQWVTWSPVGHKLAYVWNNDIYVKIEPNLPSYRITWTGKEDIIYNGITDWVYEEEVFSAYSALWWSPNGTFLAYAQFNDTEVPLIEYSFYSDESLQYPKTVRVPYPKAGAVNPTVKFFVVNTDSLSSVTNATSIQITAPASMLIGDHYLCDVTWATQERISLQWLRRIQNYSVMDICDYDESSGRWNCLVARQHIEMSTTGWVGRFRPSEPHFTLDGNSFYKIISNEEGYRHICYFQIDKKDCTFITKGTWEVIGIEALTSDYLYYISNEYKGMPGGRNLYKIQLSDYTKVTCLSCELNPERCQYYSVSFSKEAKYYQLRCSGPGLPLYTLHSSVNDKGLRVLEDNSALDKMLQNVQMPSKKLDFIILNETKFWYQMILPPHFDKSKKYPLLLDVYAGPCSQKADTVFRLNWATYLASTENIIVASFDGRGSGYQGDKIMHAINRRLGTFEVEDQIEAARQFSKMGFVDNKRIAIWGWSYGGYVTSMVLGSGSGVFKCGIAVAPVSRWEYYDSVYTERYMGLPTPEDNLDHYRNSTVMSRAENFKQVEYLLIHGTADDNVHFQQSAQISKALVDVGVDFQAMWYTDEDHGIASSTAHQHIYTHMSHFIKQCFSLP
Chain of Voltage-gated inwardly rectifying potassium channel KCNH2 (Q12809 whole entry): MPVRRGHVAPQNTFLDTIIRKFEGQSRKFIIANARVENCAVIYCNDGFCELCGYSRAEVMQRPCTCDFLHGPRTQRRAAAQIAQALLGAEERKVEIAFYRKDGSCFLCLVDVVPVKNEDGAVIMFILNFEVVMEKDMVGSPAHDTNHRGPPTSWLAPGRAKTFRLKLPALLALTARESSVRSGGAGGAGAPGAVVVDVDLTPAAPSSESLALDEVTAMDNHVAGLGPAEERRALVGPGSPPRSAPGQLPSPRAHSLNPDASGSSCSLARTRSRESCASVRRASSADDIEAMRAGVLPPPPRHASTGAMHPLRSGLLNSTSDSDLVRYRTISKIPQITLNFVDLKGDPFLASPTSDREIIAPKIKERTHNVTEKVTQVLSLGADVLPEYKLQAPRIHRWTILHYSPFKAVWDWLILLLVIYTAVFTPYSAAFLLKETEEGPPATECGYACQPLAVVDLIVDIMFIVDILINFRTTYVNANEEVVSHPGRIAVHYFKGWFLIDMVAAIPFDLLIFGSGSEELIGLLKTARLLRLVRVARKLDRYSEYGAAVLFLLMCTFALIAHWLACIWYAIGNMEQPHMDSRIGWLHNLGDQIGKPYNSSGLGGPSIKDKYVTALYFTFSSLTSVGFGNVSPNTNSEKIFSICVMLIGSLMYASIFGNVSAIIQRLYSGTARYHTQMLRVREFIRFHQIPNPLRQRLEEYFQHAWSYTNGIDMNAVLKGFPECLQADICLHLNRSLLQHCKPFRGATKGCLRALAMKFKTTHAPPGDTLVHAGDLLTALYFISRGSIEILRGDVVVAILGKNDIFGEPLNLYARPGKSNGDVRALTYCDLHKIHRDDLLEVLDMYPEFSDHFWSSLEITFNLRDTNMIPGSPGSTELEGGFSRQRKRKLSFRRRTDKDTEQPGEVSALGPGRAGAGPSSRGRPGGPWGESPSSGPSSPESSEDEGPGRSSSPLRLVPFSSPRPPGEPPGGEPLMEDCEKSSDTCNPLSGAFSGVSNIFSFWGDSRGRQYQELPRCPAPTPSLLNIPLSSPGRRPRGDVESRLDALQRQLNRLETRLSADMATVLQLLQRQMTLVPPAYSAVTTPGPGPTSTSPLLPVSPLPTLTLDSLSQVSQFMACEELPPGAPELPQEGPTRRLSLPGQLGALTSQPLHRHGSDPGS
Chain of Albumin (P02768 whole entry): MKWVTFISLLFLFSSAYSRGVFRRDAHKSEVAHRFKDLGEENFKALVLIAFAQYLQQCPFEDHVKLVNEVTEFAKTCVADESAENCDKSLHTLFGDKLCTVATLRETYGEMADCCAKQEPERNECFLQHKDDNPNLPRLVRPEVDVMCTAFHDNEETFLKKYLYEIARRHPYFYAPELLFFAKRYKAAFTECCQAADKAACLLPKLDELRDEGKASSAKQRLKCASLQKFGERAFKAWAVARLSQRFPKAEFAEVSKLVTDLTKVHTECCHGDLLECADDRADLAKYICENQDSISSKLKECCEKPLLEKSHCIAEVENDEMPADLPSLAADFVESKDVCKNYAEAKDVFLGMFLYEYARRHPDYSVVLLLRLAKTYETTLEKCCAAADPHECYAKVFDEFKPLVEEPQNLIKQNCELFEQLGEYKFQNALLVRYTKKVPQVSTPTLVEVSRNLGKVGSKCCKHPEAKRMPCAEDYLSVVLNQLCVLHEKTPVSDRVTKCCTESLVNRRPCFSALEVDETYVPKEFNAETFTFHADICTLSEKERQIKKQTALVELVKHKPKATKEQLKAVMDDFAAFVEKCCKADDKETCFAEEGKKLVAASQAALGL

The term IC50 denotes the point on the concentration scale where inhibition reaches its midpoint. What is called half-life is the time in which the quantity being followed falls by half. Read a low half-life as rapid decline. One may read the ED50 as the midpoint of the dose-response relation. Read a low ED50 as greater potency. For the molecule `CC(C)N(C)C(=O)n1cnc(S(=O)(=O)C2CC3CCC2C3)n1` (centres undefined), the half-inhibitory concentration (IC50) in data set [1] was 49 nM; in data set [3], over 100000 nM; in data set [4] it was 28 nM; in data set [5], 9 nM; in data set [7], over 50000 nM; in [8], 16 nM. For the same molecule, the half-maximal inhibitory concentration (IC50) in data set [14] is 31600 nM; in data set [22], “Not Active”. Further, the Stability entry in [2] is “Stable”; in [10] it was “Unstable”; in data set [12], “Unstable”. In [6], the “inhibition (INH)” value was “Not Active”. In addition, the results for the half-life in [9] and in data set [17] were over 30 min and 3.8 min, respectively. The same molecule came in with a 50% effective dose (ED50) in data set [11] of over 50 mg/kg. In [13], the “log(ratio)” value amounted to 3.1. Further, in [15], the Papp was over 30 ×10⁻⁶ cm/s. Also, the Time in data set [16] amounted to 48 h. The solubility kinetic in data set [18] was at least 500 µM. For the same molecule, the Intrinsic clearance in data set [19] amounted to 1.6 mL/min/g. Moreover, the fraction unbound in [20] was 0.42. Further, the outcome in [21] was Active.

In [23], `COc1ccc(CN(C)C(=O)n2cnc(S(=O)(=O)[C@@H]3C[C@H]4CC[C@@H]3C4)n2)cc1` returned a median effective dose (ED50) of 100 mg/kg. Also, the ED90 in data set [23] was 150 mg/kg. In addition, the 50% inhibitory concentration (IC50) in [3] is over 100000 nM; in data set [8], 10 nM; in data set [22], “Not Active”. Besides, the outcome in [24], in [25], in data set [21] and in data set [26] was Active. In data set [17], this molecule registered a half-life of 22.6 min. Besides, in data set [18], the solubility kinetic was 125 µM (≈ 50.6 µg/mL). Also, the Drug uptake result in data set [27] is “Not Active”.
